Test results as given in ChEMBL document CHEMBL1629504, “Synthesis, antitrichinnellosis and antiprotozoal activity of some novel thieno[2,3-d]pyrimidin-4(3H)-ones containing benzimidazole ring” (2010).
Active and inactive are the calls of the source. The calls are words filed in the database; no cut-off is given here.

Legend:
Paramecium caudatum = assay: Antiprotozoal activity against Paramecium caudatum assessed as parasites viability at 1 ug/ml after 15-20 mins by stereomicroscopy; type: functional
In short: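 Paramecia from dry-hay maceration culture; 2–3 drops of culture added to a drop of compound in DMSO (1 µg/ml) in a Petri dish. Motility and cell integrity followed stereomicroscopically over minutes after addition.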

Trichinella spiralis [1] = assay: Antitrichinellosis activity against Trichinella spiralis assessed as parasites viability at 5 ug/ml after 48 hrs by stereomicroscopy; type: functional
In short: (§1)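 Encapsulated larvae, 100 per 1 ml physiological solution (Campbell's method), exposed to compound dissolved in DMSO at 5 µg/ml; incubated in a humid thermostatted chamber at 37 °C. Larval vitality checked by stereomicroscopy at 24 and 48 h.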

Trichinella spiralis [2] = assay: Antitrichinellosis activity against Trichinella spiralis assessed as parasites viability at 5 ug/ml after 24 hrs by stereomicroscopy; type: functional; in short: as §1
Giardia muris = assay: Antiprotozoal activity against Giardia muris infected in white mouse assessed as presence of cysts in mouse faeces at 0.5 ug/ml, po after 5 days by microscopy; type: functional, organism-based; conditions: Feces
In short: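 Infected white mice (five per group) dosed p.o. once daily by thin metal oesophageal probe, 0.5 µg/ml pro die as 0.5 ml DMSO solution, for 5 days; untreated and DMSO-only control groups. After the course, faeces stained with Lugol's solution and examined microscopically for cysts.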

Compound | Activity (Paramecium caudatum) | Efficacy (Trichinella spiralis [1]) | Efficacy (Trichinella spiralis [2]) | Activity (Giardia muris)
CCOC(=O)c1sc2nc(CCSc3nc4cc(Cl)ccc4[nH]3)[nH]c(=O)c2c1C | Active | 5.09% | 0% | Active
Cn1c(SCCc2nc3sc4c(c3c(=O)[nH]2)CCCC4)nc2ccccc21 | Active | 89.9% | 40.05% | Active
CCCSc1ccc2[nH]c(NC(=O)OC)nc2c1 [ALBENDAZOLE] | – | 14.8% | 10.6% | –
O=c1[nH]c(CCn2cnc3cc([N+](=O)[O-])ccc32)nc2sc3c(c12)CCCC3 | Active | 95.05% | 95.05% | Active
O=c1[nH]c(CCSc2nc3ccccc3n2[N+](=O)[O-])nc2sc3c(c12)CCCC3 | Active | 90.1% | 90.1% | Active
CCOC(=O)c1sc2nc(CCn3cnc4ccccc43)[nH]c(=O)c2c1C | Active | 85.3% | 79.8% | Active
CCOC(=O)c1sc2nc(CCSc3nc4ccccc4n3CC)[nH]c(=O)c2c1C | Active | 59.75% | 39.07% | Active
CCOC(=O)c1sc2nc(CCSc3nc4cc([N+](=O)[O-])ccc4[nH]3)[nH]c(=O)c2c1C | Active | 80.05% | 50% | Active
CCCn1c(SCCc2nc3sc4c(c3c(=O)[nH]2)CCCC4)nc2ccccc21 | Active | 90.05% | 84.8% | Active
